According to ChEMBL document CHEMBL4152320, “Discovery and development of novel salicylate synthase (MbtI) furanic inhibitors as antitubercular agents” (Eur J Med Chem, 2018):
In brackets after ≈: the same amount, converted by molar mass. Activity calls are given as the source filed them. The calls are words filed in the database; no cut-off is given here.

What was measured:
[1] = tested on: Mycobacterium tuberculosis; assay: Inhibition of Mycobacterium tuberculosis salicylate synthase expressed in Escherichia coli BL21(DE3) assessed as residual activity at 100 uM using chorismic acid as substrate in presence of NADH by l-lactic dehydrogenase enzyme coupled assay relative to control
[2] = Inhibition of Mycobacterium tuberculosis salicylate synthase expressed in Escherichia coli BL21(DE3) using chorismic acid as substrate in presence of NADH by l-lactic dehydrogenase enzyme coupled assay
In short: (§1)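 IC50 at subsaturating chorismic acid (50 µM) via LDH-coupled NADH assay, 37 °C, 50 mM HEPES pH 8.0, 10 mM MgCl2, 10-20 µM MbtI; activity at varied inhibitor fitted to A[I] = A[0]×(1−[I]/([I]+IC50)). Aggregation controls run with BSA or Triton X-100 added (line 8 BSA, line 11 Triton).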

[3] = tested on: Mycobacterium tuberculosis; assay: Inhibition of Mycobacterium tuberculosis salicylate synthase expressed in Escherichia coli BL21(DE3) using chorismic acid as substrate in presence of DTT by l-lactic dehydrogenase enzyme coupled assay
In short: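 IC50 with 100 µM DTT present, to probe cysteine reactivity; LDH-coupled assay at 37 °C with 50 µM chorismic acid, 50 mM HEPES pH 8.0, 0.2 mM NADH, 10 mM MgCl2, 10-20 µM MbtI; fitted to single-site IC50 equation.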

[4] = tested on: Mycobacterium tuberculosis; assay: Inhibition of Mycobacterium tuberculosis salicylate synthase expressed in Escherichia coli BL21(DE3) using chorismic acid as substrate in presence of BSA by l-lactic dehydrogenase enzyme coupled assay; in short: as §1
[5] = tested on: Mycobacterium tuberculosis; assay: Inhibition of Mycobacterium tuberculosis salicylate synthase expressed in Escherichia coli BL21(DE3) using chorismic acid as substrate in presence of Triton-X-100 by l-lactic dehydrogenase enzyme coupled assay; in short: as §1
[6] = tested on: Mycobacterium tuberculosis; assay: Antimycobacterial activity against Mycobacterium tuberculosis H37Rv; format: functional
In short: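 MIC99 vs M. tuberculosis H37Rv on solid medium. Single colony grown in 7H9 + 10% OADC at 37 °C to exponential phase (~10^8 CFU/mL), diluted to ~10^6 CFU/mL, about 1 µL streaked onto plates with two-fold serial compound dilutions; MIC = lowest concentration inhibiting growth; triplicate.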

[7] = Competitive inhibition of Mycobacterium tuberculosis salicylate synthase expressed in Escherichia coli BL21(DE3) using varying levels of chorismic acid as substrate in presence of NADH by l-lactic dehydrogenase enzyme coupled assay
In short: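 Ki by competitive-inhibition fit of MbtI activity across varied CHA (10-500 µM range used for kinetics) and inhibitor levels (0, 5, 10, 20, 50, 100 µM). Coupled lactate dehydrogenase assay at 37 °C: 50 mM HEPES pH 8.0, 0.2 mM NADH, 10 mM MgCl2, 3 U LDH, 10-20 µM MbtI; reactions started with CHA; triplicate.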

Row | Structure (SMILES) | Activity [1] [%] | also measured
1 | O=C(O)c1ccc(-c2cccc([N+](=O)[O-])c2)o1 | 50.2 | 
2 | O=C(O)c1ccc(-c2ccc(O)cc2)o1 | 96.3 | 
3 | O=C(O)c1ccc(-c2ccccc2Cl)o1 | 92.4 | 
4 | O=C(O)c1ccc(-c2ccccc2)o1 | 102 | 
5 | COc1ccc([N+](=O)[O-])cc1S(=O)(=O)Nc1cccc(C(=O)O)c1 | 38.4 | IC50 [2]: 77.6 µM
6 | COC(=O)c1ccc(-c2ccc([N+](=O)[O-])cc2)o1 | 71.1 | 
7 | Cc1cc(C(=O)O)c2ccc(F)cc2n1 | 101 | 
8 | COc1ccc(C(=O)O)cc1OCc1ccncc1 | 104 | 
9 | O=C(O)c1cccc(-c2ccc([N+](=O)[O-])cc2)c1 | 36.8 | 
10 | O=C(O)c1ccc(-c2ccc([N+](=O)[O-])cc2Cl)o1 | 21.3 | IC50 [2]: 21.1 µM
11 | C/C=C(\Oc1cccc(C(=O)O)c1O)C(=O)O |  | IC50 [2]: 11.6 µM
12 | O=C(O)c1ccc(-c2ccncc2)o1 | 45 | 
13 | Cc1nc(C(C)NC(=O)c2ccoc2)sc1C(=O)O (stereo unspecified) | 109 | 
14 | O=C(O)c1ccc(-c2ccc3nonc3c2)o1 | 46.8 | 
15 | CS(=O)(=O)c1ccc(-c2ccc(C(=O)O)o2)cc1 | 98.5 | 
16 | O=C(O)c1ccc(-c2ccccc2[N+](=O)[O-])o1 | 55.1 | 
17 | NS(=O)(=O)c1ccc(-c2ccc(C(=O)O)o2)cc1 | 84.6 | 
18 | N#Cc1ccc(-c2ccc(C(=O)O)o2)cc1 | 126 | 
19 | O=C(O)c1ccc(-c2ccc(C(=O)O)o2)cc1 | 92.4 | 
20 | O=C(O)c1ccc(-c2ccc(C(F)(F)F)cc2)o1 | 66.3 | 
21 | O=C(O)c1ccc(-c2ccc(-c3nn[nH]n3)cc2)o1 | 104 | 
22 | O=C(O)c1ccc([N+](=O)[O-])cc1Cl | 89.3 | 
23 | O=C(O)c1ccc(-c2ccc3c(c2)COC3=O)o1 | 58 | 
24 | O=C(O)c1ccc(-c2ccc([N+](=O)[O-])cc2)o1 | 18.2 | inhibition [3]: Active; inhibition [4]: Active; inhibition [5]: Active; MIC99 [6]: 156 µM (≈ 36.4 µg/mL); Ki [7]: 5.3 µM
